{"source": "ChEMBL document CHEMBL1126990", "about": "“Design and synthesis of 18F-labeled neurotoxic analogs of MPTP” (J Med Chem, 1993)", "key": {"[1]": {"organism": "Mus musculus", "test": "Biodistribution of [18F]-radiolabeled compound in the mouse blood after 90 minutes (average uptake in (%injected dose)/(% body weight)", "format": "ADME, organism-based", "details": "in vivo, 1.5 h", "summary_of_the_method": "(§1)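 Adult male C57 Black mice (about 20 g), anesthetized with 1 mg sodium pentobarbital ip, given 0.1 mL (~0.05 mCi) tracer via tail vein. Killed by cervical dislocation at set times (5–90 min). Organs sampled, counted, weighed. Injected dose measured against weighed standards, minus residual tail activity. %id/g multiplied by body weight gives normalized uptake. Mean ± SD, N = 3 (N = 2 at 5 min).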"}, "[2]": {"organism": "Mus musculus", "test": "Biodistribution of [18F]-radiolabeled compound in the mouse bone after 15 minutes (average uptake in (%injected dose)/(% body weight)", "format": "ADME, organism-based, Bone element", "details": "in vivo, 0.25 h", "summary_of_the_method": "as §1"}, "[3]": {"organism": "Mus musculus", "test": "Biodistribution of [18F]-radiolabeled compound in the mouse bone after 5 minutes (average uptake in (%injected dose)/(% body weight)", "format": "ADME, organism-based, Bone element", "details": "in vivo", "summary_of_the_method": "as §1"}, "[4]": {"organism": "Mus musculus", "test": "Biodistribution of [18F]-radiolabeled compound in the mouse bone after 60 minutes (average uptake in (%injected dose)/(% body weight)", "format": "ADME, organism-based, Bone element", "details": "in vivo, 1 h", "summary_of_the_method": "as §1"}, "[5]": {"organism": "Mus musculus", "test": "Biodistribution of [18F]-radiolabeled compound in the mouse bone after 90 minutes (average uptake in (%injected dose)/(% body weight)", "format": "ADME, organism-based, Bone element", "details": "in vivo, 1.5 h", "summary_of_the_method": "as §1"}, "[6]": {"organism": "Mus musculus", "test": "Biodistribution of [18F]-radiolabeled compound in the mouse brain after 15 minutes (average uptake in (%injected dose)/(% body weight)", "format": "ADME, organism-based", "details": "in vivo, 0.25 h", "summary_of_the_method": "as §1"}, "[7]": {"organism": "Mus musculus", "test": "Biodistribution of [18F]-radiolabeled compound in the mouse brain after 30 minutes (average uptake in (%injected dose)/(% body weight)", "format": "ADME, organism-based", "details": "in vivo, 0.5 h", "summary_of_the_method": "as §1"}, "[8]": {"organism": "Mus musculus", "test": "Biodistribution of [18F]-radiolabeled compound in the mouse brain after 5 minutes (average uptake in (%injected dose)/(% body weight)", "format": "ADME, organism-based", "details": "in vivo", "summary_of_the_method": "as §1"}, "[9]": {"organism": "Mus musculus", "test": "Biodistribution of [18F]-radiolabeled compound in the mouse brain after 60 minutes (average uptake in (%injected dose)/(% body weight)", "format": "ADME, organism-based", "details": "in vivo, 1 h", "summary_of_the_method": "as §1"}, "[10]": {"organism": "Mus musculus", "test": "Biodistribution of [18F]-radiolabeled compound in the mouse brain after 90 minutes (average uptake in (%injected dose)/(% body weight)", "format": "ADME, organism-based", "details": "in vivo, 1.5 h", "summary_of_the_method": "as §1"}, "[11]": {"organism": "Mus musculus", "test": "Biodistribution of [18F]-radiolabeled compound in the mouse heart after 15 minutes (average uptake in (%injected dose)/(% body weight)", "format": "ADME, organism-based", "details": "in vivo, 0.25 h", "summary_of_the_method": "as §1"}, "[12]": {"organism": "Mus musculus", "test": "Biodistribution of [18F]-radiolabeled compound in the mouse lung after 30 minutes (average uptake in (%injected dose)/(% body weight)", "format": "ADME, organism-based", "details": "in vivo, 0.5 h", "summary_of_the_method": "as §1"}, "[13]": {"organism": "Mus musculus", "test": "Biodistribution of [18F]-radiolabeled compound in the mouse lung after 5 minutes (average uptake in (%injected dose)/(% body weight)", "format": "ADME, organism-based", "details": "in vivo", "summary_of_the_method": "as §1"}, "[14]": {"organism": "Mus musculus", "test": "Biodistribution of [18F]-radiolabeled compound in the mouse lung after 60 minutes (average uptake in (%injected dose)/(% body weight)", "format": "ADME, organism-based", "details": "in vivo, 1 h", "summary_of_the_method": "as §1"}, "[15]": {"organism": "Mus musculus", "test": "Biodistribution of [18F]-radiolabeled compound in the mouse lung after 90 minutes (average uptake in (%injected dose)/(% body weight)", "format": "ADME, organism-based", "details": "in vivo, 1.5 h", "summary_of_the_method": "as §1"}, "[16]": {"organism": "Mus musculus", "test": "Biodistribution of [18F]-radiolabeled compound in the mouse muscle after 15 minutes (average uptake in (%injected dose)/(% body weight)", "format": "ADME, organism-based, Muscle tissue", "details": "in vivo, 0.25 h", "summary_of_the_method": "as §1"}, "[17]": {"organism": "Mus musculus", "test": "Biodistribution of [18F]-radiolabeled compound in the mouse muscle after 30 minutes (average uptake in (%injected dose)/(% body weight)", "format": "ADME, organism-based, Muscle tissue", "details": "in vivo, 0.5 h", "summary_of_the_method": "as §1"}, "[18]": {"organism": "Mus musculus", "test": "Biodistribution of [18F]-radiolabeled compound in the mouse muscle after 5 minutes (average uptake in (%injected dose)/(% body weight)", "format": "ADME, organism-based, Muscle tissue", "details": "in vivo", "summary_of_the_method": "as §1"}, "[19]": {"organism": "Mus musculus", "test": "Biodistribution of [18F]-radiolabeled compound in the mouse muscle after 90 minutes (average uptake in (%injected dose)/(% body weight)", "format": "ADME, organism-based, Muscle tissue", "details": "in vivo, 1.5 h", "summary_of_the_method": "as §1"}, "[20]": {"organism": "Mus musculus", "test": "Biodistribution of [18F]-radiolabeled compound in the mouse spleen after 30 minutes (average uptake in (%injected dose)/(% body weight)", "format": "ADME, organism-based", "details": "in vivo, 0.5 h", "summary_of_the_method": "as §1"}, "[21]": {"organism": "Mus musculus", "test": "Biodistribution of [18F]-radiolabeled compound in the mouse spleen after 5 minutes (average uptake in (%injected dose)/(% body weight)", "format": "ADME, organism-based", "details": "in vivo", "summary_of_the_method": "as §1"}, "[22]": {"organism": "Mus musculus", "test": "Biodistribution of [18F]-radiolabeled compound in the mouse spleen after 60 minutes (average uptake in (%injected dose)/(% body weight)", "format": "ADME, organism-based", "details": "in vivo, 1 h", "summary_of_the_method": "as §1"}, "[23]": {"organism": "Mus musculus", "test": "Biodistribution of [18F]-radiolabeled compound in the mouse spleen after 90 minutes (average uptake in (%injected dose)/(% body weight)", "format": "ADME, organism-based", "details": "in vivo, 1.5 h", "summary_of_the_method": "as §1"}, "[24]": {"organism": "Mus musculus", "test": "Biodistribution of [18F]-radiolabeled compoundP in the mouse spleen after 15 minutes (average uptake in (%injected dose)/(% body weight)", "format": "ADME, organism-based", "details": "in vivo, 0.25 h", "summary_of_the_method": "as §1"}, "[25]": {"test": "Ratio between Vmax and Km", "format": "ADME", "summary_of_the_method": "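Rat liver MAO (crude P2 mitochondrial fraction from adult male Wistar rats, in pH 7.4 phosphate buffer) incubated with substrate at 30 μM to 5 mM; colorimetric detection of H2O2 formed. Blanks contained 0.1 mM pargyline. Vmax and Km from linear regression of Lineweaver-Burk plots; means ± SE of n separate experiments; ANOVA with post-hoc Scheffe test.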"}, "[26]": {"organism": "Mus musculus", "test": "Biodistribution of [18F]-radiolabeled compound in the mouse bone after 30 minutes (average uptake in (%injected dose)/(% body weight)", "format": "ADME, organism-based, Bone element", "details": "in vivo, 0.5 h", "summary_of_the_method": "as §1"}, "[27]": {"organism": "Mus musculus", "test": "Biodistribution of [18F]-radiolabeled compound in the mouse muscle after 60 minutes (average uptake in (%injected dose)/(% body weight)", "format": "ADME, organism-based, Muscle tissue", "details": "in vivo, 1 h", "summary_of_the_method": "as §1"}}, "data": [{"smiles": "CN1CC=C(c2ccccc2CF)CC1", "values": [{"measurement": "Time", "setting": "[1]", "value": 0.25, "unit": "min"}, {"measurement": "Time", "setting": "[2]", "value": 1.58, "unit": "min"}, {"measurement": "Time", "setting": "[3]", "value": 0.87, "unit": "min"}, {"measurement": "Time", "setting": "[4]", "value": 2.22, "unit": "min"}, {"measurement": "Time", "setting": "[5]", "value": 3.32, "unit": "min"}, {"measurement": "Time", "setting": "[6]", "value": 0.82, "unit": "min"}, {"measurement": "Time", "setting": "[7]", "value": 0.68, "unit": "min"}, {"measurement": "Time", "setting": "[8]", "value": 1.48, "unit": "min"}, {"measurement": "Time", "setting": "[9]", "value": 0.65, "unit": "min"}, {"measurement": "Time", "setting": "[10]", "value": 0.76, "unit": "min"}, {"measurement": "Time", "setting": "[11]", "value": 2.41, "unit": "min"}, {"measurement": "Time", "setting": "[12]", "value": 2.54, "unit": "min"}, {"measurement": "Time", "setting": "[13]", "value": 6.33, "unit": "min"}, {"measurement": "Time", "setting": "[14]", "value": 1.6, "unit": "min"}, {"measurement": "Time", "setting": "[15]", "value": 1.46, "unit": "min"}, {"measurement": "Time", "setting": "[16]", "value": 0.54, "unit": "min"}, {"measurement": "Time", "setting": "[17]", "value": 0.43, "unit": "min"}, {"measurement": "Time", "setting": "[18]", "value": 0.61, "unit": "min"}, {"measurement": "Time", "setting": "[19]", "value": 0.24, "unit": "min"}, {"measurement": "Time", "setting": "[20]", "value": 1.04, "unit": "min"}, {"measurement": "Time", "setting": "[21]", "value": 1.37, "unit": "min"}, {"measurement": "Time", "setting": "[22]", "value": 0.93, "unit": "min"}, {"measurement": "Time", "setting": "[23]", "value": 0.95, "unit": "min"}, {"measurement": "Time", "setting": "[24]", "value": 1.33, "unit": "min"}, {"measurement": "Ratio", "setting": "[25]", "value": 3.83}, {"measurement": "Time", "setting": "[26]", "value": 1.91, "unit": "min"}, {"measurement": "Time", "setting": "[27]", "value": 0.3, "unit": "min"}]}]}
